Measured values from ChEMBL document CHEMBL4219104, “Bicyclo((aryl)methyl)benzamides as inhibitors of GlyT1” (Bioorg Med Chem Lett, 2018).
Converted amounts (≈) assume the structure as drawn.

Legend:
[1] = Octanol-water partition coefficient, log D of the compound at pH 7.4; assay type: physicochemical
Procedure, shortened: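 logD determined empirically as ratio of compound partitioned between octanol and water at pH 7.4.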

[2] = Equilibrium solubility of the compound in phosphate buffer at pH 7.4 by UV-HPLC analysis; assay type: physicochemical
Procedure, shortened: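 Equilibrium solubility determined at pH 7.4.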

[3] = Volume of distribution at steady state in Sprague-Dawley rat at 3 umol/kg, iv; assay type: ADME, organism-based; conditions: in vivo, read-out: Vdss
[4] = Ratio of drug level in brain to plasma in Sprague-Dawley rat at 3 umol/kg, iv; assay type: ADME; conditions: read-out: BPR
[5] = Cmax in Sprague-Dawley rat at 9 umol/kg, po; assay type: ADME, organism-based; design: dose 9 umol/kg, route oral; conditions: in vivo
[6] = Tmax in Sprague-Dawley rat at 9 umol/kg, po; assay type: ADME, organism-based; conditions: in vivo
[7] = Oral bioavailability in Sprague-Dawley rat at 9 umol/kg; assay type: ADME, organism-based; conditions: in vivo
[8] = Ratio of drug level in brain to plasma in sc dosed CD-1 mouse; assay type: ADME, organism-based; conditions: read-out: BPR
Procedure, shortened: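 CD-1 mice dosed subcutaneously; brain and plasma levels compared as brain-to-plasma ratio.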

SMILES	logD [1]	solubility thermodynamic [2] [µM]	further results
Cc1cccc(C(NC(=O)c2cccc(C(F)(F)F)c2Cl)C23CCC(CC2)CN3C)c1 (racemic)	3		
Cc1cccc(C)c1C(=O)NC(c1ccccc1)C12CC(CN1C)C2 (stereo not given)	1.1		
COc1cncc(Cl)c1C(=O)N[C@H](c1ccccc1)C12CCC(CC1)CN2C	1	> 500	
CCN1C2CCC1(C(NC(=O)c1c(C)cccc1C)c1ccccc1)CC2 (stereo not given)	2.1		
CN1CC2CCC1([C@H](NC(=O)c1cccc(C(F)(F)F)c1Cl)c1ccccc1)CC2	2.7	> 482	
CN1CC2CCC1(C(NC(=O)c1cccc(C(F)(F)F)c1Cl)c1ccco1)CC2 (racemic)	2		
CN1CC2CCC1([C@H](NC(=O)c1ccnc(C(F)(F)F)c1F)c1ccccc1)CC2	2.4	> 500	
CCN1CC2CC1(C(NC(=O)c1c(C)cccc1C)c1ccccc1)C2 (stereo not given)	1.1		
Cc1cccc(C)c1C(=O)NC(c1ccncc1)C12CCC(CC1)N2 (stereo not given)	0.9		
CN1CC2CCC1(C(NC(=O)c1cccc(C(F)(F)F)c1Cl)c1ccccn1)CC2 (racemic)	1.6		
Cc1cccc(C)c1C(=O)NC(c1ccccc1)C12CCC(CC1)N2C1CC1 (stereo not given)	1.1		
CN1CC2CCC1([C@@H](NC(=O)c1cccc(C(F)(F)F)c1Cl)c1ccccc1)CC2	2.7	> 500	
CN1CC2CCC1([C@H](NC(=O)c1ccnc(Cl)c1Cl)c1ccccc1)CC2	2.2	498 (≈ 201 µg/mL)	
CN1CC2CCC1([C@H](NC(=O)c1cccc(Cl)c1Cl)c1ccccc1)CC2	2.2	493 (≈ 199 µg/mL)	
Cc1ccc(C(NC(=O)c2c(C)cccc2C)C23CCC(CC2)CN3C)o1 (stereo not given)	1.5		
CN1CC2CCC1(C(NC(=O)c1cccc(C(F)(F)F)c1Cl)c1ccncc1)CC2 (racemic)	2.4		
Cc1ccnc(C)c1C(=O)N[C@H](c1ccccc1)C12CCC(CC1)CN2C	0.8	373 (≈ 136 µg/mL)	
CN1CC2CCC1([C@H](NC(=O)c1c(Cl)cncc1Cl)c1ccccc1)CC2	1.4	481 (≈ 194 µg/mL)	
CN1CC2CCC1([C@H](NC(=O)c1ccncc1Br)c1ccccc1)CC2		> 500	
CN1CC2CCC1([C@H](NC(=O)c1c(N)cccc1Cl)c1ccccc1)CC2	1.3	462 (≈ 177 µg/mL)	

SMILES	logD [1]	solubility thermodynamic [2] [µM]	further results
CN1CCCC[C@H]1[C@@H](NC(=O)c1cccc(C(F)(F)F)c1Cl)c1ccccc1	2.9	124 (≈ 50.9 µg/mL)	
CN1CC2CCC1([C@H](NC(=O)c1c(Cl)cccc1Cl)c1ccccc1)CC2	1.9	> 500	
Cc1cccc(C)c1C(=O)NC(c1ccccc1)C12CCC(CC1)CN2 (stereo not given)	1.3		
Cc1cccc(C)c1C(=O)N[C@H](c1ccccc1)C12CCC(CC1)CN2C	1.9	414 (≈ 150 µg/mL)	Vd [3]: 1.8 L/kg; Kp [4]: 0.2; Cmax [5]: 2450 nM; Tmax [6]: 1 h; bioavailability [7]: 105%; Kp [8]: 0.4
COc1cccc(OC)c1C(=O)N[C@H](c1ccccc1)C12CCC(CC1)CN2C	0.7	495 (≈ 195 µg/mL)	
Cc1ccccc1C(NC(=O)c1cccc(C(F)(F)F)c1Cl)C12CCC(CC1)CN2C (racemic)	3		
Cc1cccc(C)c1C(=O)NC(c1ccc(S(=O)(=O)CC2CC2)cc1)C12CCC(CC1)CN2C (stereo not given)	2		
CSc1ncccc1C(=O)N[C@H](c1ccccc1)C12CCC(CC1)CN2C	1.3	> 500	
Cc1cccc(C)c1C(=O)NC(c1ccccc1)C12CC(CN1)C2 (stereo not given)	0.8		
Cc1cccc(C)c1C(=O)NC(c1ccccc1)C12CCC(CC1)N2 (stereo not given)	1.4		
Cc1cccc(C)c1C(=O)NC(c1cccc(-c2cnn(C)c2)c1)C12CCC(CC1)CN2C (stereo not given)	2.1		
Cc1cccc(C)c1C(=O)NC(c1ccncc1)C12CCC(CC1)CN2C (stereo not given)	1.4		
CN1CC2CCC1(C(NC(=O)c1cccc(C(F)(F)F)c1Cl)c1cccnc1)CC2 (racemic)	2.3		
CN1CC2CCC1([C@H](NC(=O)c1c(Cl)ccnc1Cl)c1ccccc1)CC2	1.1	> 500	
Cc1cccc(C)c1C(=O)NC(c1ccccc1)C12CCC(CC1)N2C(C)C (stereo not given)	1.9		
Cc1cccc(C)c1C(=O)NC(c1ccccc1)C12CCC(CC1)N2C (stereo not given)	1.9		
CN1CC2CCC1(C(NC(=O)c1cccc(C(F)(F)F)c1Cl)c1cccc(Br)c1)CC2 (racemic)	3.3		
CN1CC2CCC1(C(NC(=O)c1cccc(C(F)(F)F)c1Cl)c1ccccc1)CC2 (racemic)	2.7		
COc1ccc(C(NC(=O)c2cccc(C(F)(F)F)c2Cl)C23CCC(CC2)CN3C)cc1 (racemic)	2.7		
